MEKK2mut PB1 HTS – signal of MEK5 binding to mutant human MEKK2 PB1 domain | bead flow cytometry, Alexa488-MEK5 binding to MEKK2 mutant | 290,000 tested, 0.35% active | AID 1530 | percent response, % at 10 µM; in the data active = percent response above about 24%, passing the limit was not always enough
MEKK3 PB1 HTS – raises or lowers MEK5 binding to the human MEKK3 PB1 domain | bead-based flow cytometry, Alexa488-MEK5 binding to MEKK3; actives lie on both sides; 0 = blocked by unlabeled MEK5, 100 = vehicle | binding response (% of control), % at 10 µM | 290,000 tested, 1.4% active | AID 1529;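 active = binding response more than 3 SD above or below the average of its plate-row segment, actives on both sides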;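 note: Alexa488 bead fluorescence after subtracting the streptavidin-only scavenger bead signal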
Target sequence (Q99759 whole entry, looked up, the tested form may be a part): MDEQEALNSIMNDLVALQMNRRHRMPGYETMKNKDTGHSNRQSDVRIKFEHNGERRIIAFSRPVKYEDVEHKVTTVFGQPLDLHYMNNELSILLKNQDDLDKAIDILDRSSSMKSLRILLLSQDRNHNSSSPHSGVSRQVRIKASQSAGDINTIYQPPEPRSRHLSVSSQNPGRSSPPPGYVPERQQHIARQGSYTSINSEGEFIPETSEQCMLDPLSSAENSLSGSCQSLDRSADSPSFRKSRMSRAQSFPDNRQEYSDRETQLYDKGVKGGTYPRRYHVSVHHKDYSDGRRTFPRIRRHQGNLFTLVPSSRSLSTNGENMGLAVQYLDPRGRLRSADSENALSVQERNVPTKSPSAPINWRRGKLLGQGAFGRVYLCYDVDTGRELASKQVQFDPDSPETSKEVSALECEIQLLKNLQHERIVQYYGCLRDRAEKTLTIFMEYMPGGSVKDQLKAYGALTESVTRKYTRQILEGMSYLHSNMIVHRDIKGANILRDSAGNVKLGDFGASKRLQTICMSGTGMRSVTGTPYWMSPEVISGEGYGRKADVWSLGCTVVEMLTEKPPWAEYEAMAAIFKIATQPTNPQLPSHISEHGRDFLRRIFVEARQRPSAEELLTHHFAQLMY
MEKK2wt PB1 HTS – raises or lowers MEK5 binding to wildtype human MEKK2 PB1 domain | binding response (% of control), % at 10 µM | AID 1531 | bead flow cytometry, Alexa488-MEK5 binding to MEKK2 WT; actives lie on both sides | 290,000 tested, 1.1% active | Q9Y2U5; in the data active = binding response below about 67% or above about 130%
UCH37 inh – human UCH37 deubiquitinating enzyme inhibition; 330,000 tested, 0.33% active; purified proteasome/UCH37, Ub-AMC cleavage fluorescence; inhibition, % (test concentration not listed); Q9Y5K5; AID 588478;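 active = mean inhibition over replicate wells above about 20%, limit read from the data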
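Signal – fluorescence, ex 355 nm, em 460 nm · System – Proteasome-bound UCH37 · Input – 0.15 nM proteasome as dispensed · Timing – 30 min preincubation with enzyme, 25 min cleavage at room temperature · Read-out basis – percent inhibition of cleavage signal versus uninhibited and no-proteasome wells · Medium – Tris-HCl pH 7.4 with ATP-MgCl2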
UBC13 polyUb – human UBC13 polyubiquitination inhibition | inhibition, % at 20 µM | 330,000 tested, 0.47% active | UBC13 polyubiquitin chain formation, TR-FRET; in the data active = inhibition above about 45%, passing the limit was not always enough
Target sequence (P61088 whole entry, looked up): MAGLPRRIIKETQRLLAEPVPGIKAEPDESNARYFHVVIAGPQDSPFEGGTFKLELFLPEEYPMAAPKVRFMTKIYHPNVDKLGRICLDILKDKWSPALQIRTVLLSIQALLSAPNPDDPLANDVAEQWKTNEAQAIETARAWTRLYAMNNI
Apaf1 inhib – human Apaf-1 inhibition; O14727; reconstituted apoptosome caspase-3 activity, DEVD-Rh110 fluorescence; inhibition, % at 20 µM; 330,000 tested, 0.71% active; AID 489030; active = inhibition of at least 40% at 20 µM
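System: reconstituted apoptosome with Apaf-1, cytochrome c, caspase-9, procaspase-3, dATP; Signal: Rh110 fluorescence intensity; Schedule: 30 min compound preincubation, 50 min activation, room temperature; Reagent: cytochrome c trigger plus (Z-DEVD)2-Rh110 caspase-3 substrate.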
MEKK2wt confirm – raises or lowers MEK5 binding to wildtype human MEKK2, retest. shares compounds with MEKK3 PB1 HTS. bead flow cytometry, Alexa488-MEK5 binding to MEKK2 WT; actives lie on both sides. binding response (% of control), % at 10 µM. 5,900 tested, 2.4% active. AID 1892; in the data active = binding response below about 16% or above about 210%; inactive = in between
MEKK2mut confirm – signal of MEK5 binding to mutant human MEKK2, retest | shares compounds with MEKK3 PB1 HTS | bead flow cytometry, Alexa488-MEK5 binding to MEKK2 mutant | percent response, % at 10 µM | 5,900 tested, 2% active; in the data active = percent response mostly above about 71%, no sharp cut-off; inactive = mostly below about 38%;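 note: higher means compound restores mutant binding toward wildtype level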
MEKK3-MEK5 inh – confirmation of inhibitors of MEK5 binding to human MEKK3. shares compounds with MEKK3 PB1 HTS. binding response (% of control), % at 10 µM. bead flow cytometry, Alexa488-MEK5 binding to MEKK3; stronger effect = lower value. 5,900 tested, 1.8% active;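 active = binding response below 72% of control, or above a set upper limit, though filed actives all read lower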
Of the large screens only hits and unclear results are named; the others gave an inactive call (follow-up assays come after a bar, where shown); ! = a repeat was not active; [ ] = another dose, or the depositor's remark. A selection: hits, their analogues and other compounds. The true share with any hit is near 3%.

CCn1nc(-c2ccccc2)nc2c(=O)n(C)c(=O)nc1-2	UCH37 inh 99, Apaf1 inhib 98
COc1cc(O)c(C(=O)O)c(-c2cc(O)c(O)cc2C)c1	none
CCCNC(=O)c1c(N)n(Cc2ccco2)c2nc3ccccc3nc12	Apaf1 inhib 40
C=CCn1c(O)c(C(C)=Nc2ccc(C(=O)O)cc2)c(=O)[nH]c1=O	none
CN1CC[C@@]2(C)c3cc(O)ccc3N(C)C2O1 (stereo not given in full)	Apaf1 inhib 92
NC(=NN=Cc1ccc(-c2ccc(O)c(C(=O)O)c2)o1)N[N+](=O)[O-]	UCH37 inh 22 (no result: MEKK2mut PB1 HTS, MEKK3 PB1 HTS, MEKK2wt PB1 HTS, UBC13 polyUb, Apaf1 inhib)
O=c1[nH]c(O)c(N=Nc2cc([N+](=O)[O-])ccc2O)c(=O)[nH]1	UCH37 inh 23 (no result: UBC13 polyUb, Apaf1 inhib)
O=c1[nH]c(=O)n(CCc2ccc(F)cc2)c(O)c1C=NCCCn1ccnc1	UCH37 inh 26
CCC(C)N1C(=O)/C(=C\c2ccc(N3CCCCCC3)cc2)C(=O)NC1=S (stereo not given)	MEKK2mut PB1 HTS 51
CN1CCC2(CC1)c1ccccc1-c1ccccc12	none (no result: MEKK2mut PB1 HTS, MEKK3 PB1 HTS, MEKK2wt PB1 HTS, UBC13 polyUb, Apaf1 inhib)
Cc1[nH]c2ccc(OCc3ccccc3)cc2c1CCN	MEKK2wt PB1 HTS 162 | MEKK2wt confirm inactive | MEKK2mut confirm inactive | MEKK3-MEK5 inh inactive
Cc1[nH]c2ccc(O)cc2c1CCN	none (no result: MEKK2mut PB1 HTS, MEKK3 PB1 HTS, MEKK2wt PB1 HTS)
CSc1ccc(C(=O)C2CCCN(Cc3cc4ccccc4[nH]3)C2)cc1 (stereo not given)	MEKK2wt PB1 HTS 217 | MEKK2wt confirm inactive | MEKK2mut confirm inactive | MEKK3-MEK5 inh inactive
Cc1ccc2c(c1)C1CN(C)CCC1N2C(=O)Nc1cccc(C(F)(F)F)c1 (stereo not given)	none
CCCCC(=O)N/N=C/c1c(O)n(CC)c(=S)[nH]c1=O	MEKK3 PB1 HTS 2.0[inhibitor], MEKK2wt PB1 HTS 1.0[inhibitor] | MEKK2wt confirm inactive | MEKK2mut confirm inactive | MEKK3-MEK5 inh inactive
CC12CN3C(O)C(C)(C1)CC(C)(C2)C3O (stereo not given)	none
Clc1cccc(CNCCc2c[nH]c3ccccc23)c1	none
CCC(C)N1C(=O)/C(=C\c2cnc(N(C)C)nc2)C(=O)NC1=S (stereo not given)	none
CN1C(=O)/C(=C\c2ccc(N3CCCCCC3)cc2)C(=O)NC1=S	none
CC(C)=CCc1c(O)cc2c(c1O)C(=O)CC(c1ccc(O)cc1)O2 (stereo not given)	none
CCOC(=O)c1c(N)n(CCCOC(=O)c2ccco2)c2nc3ccccc3nc12	Apaf1 inhib 43
CCC(C)N1C(=O)/C(=C\c2cc3c4c(c2)CCCN4CCC3)C(=O)NC1=S (stereo not given)	MEKK2wt PB1 HTS 6.0[inhibitor] | MEKK2wt confirm inactive | MEKK2mut confirm inactive | MEKK3-MEK5 inh inactive
OCCN(CC#CC(O)(c1ccccc1)C1CCCC1)CCO (stereo not given)	UCH37 inh 32
CCOc1cc(C2C(C#N)=C(N)Oc3c2c(=O)oc2ccccc32)ccc1OC(=O)c1cccs1 (stereo not given)	MEKK3 PB1 HTS 129 | MEKK2wt confirm inactive | MEKK2mut confirm inactive | MEKK3-MEK5 inh inactive
COc1ccc(-c2nc3ccccc3c(=O)n2-c2ccc(OC)cc2)cc1	none
O=C1CCCN1C(=O)c1cncc(Br)c1	none
COC(=O)C1=C(c2ccc3ccccc3c2)C[C@@H]2CC[C@H]1N2C(=O)N1CCOCC1	none (no result: MEKK2mut PB1 HTS, MEKK3 PB1 HTS, MEKK2wt PB1 HTS)
O=[N+]([O-])c1ccc(N2CCCC2)cc1NN=C1CN2CCC1CC2	UCH37 inh 22 (no result: MEKK2mut PB1 HTS, MEKK3 PB1 HTS, MEKK2wt PB1 HTS, UBC13 polyUb, Apaf1 inhib)
O=C(O)c1cc(Oc2ccc(C(F)(F)F)cc2Cl)ccc1[N+](=O)[O-]	none (no result: UCH37 inh)
Cc1ccc2c(c1)[C@@H]1CN(C)CC[C@@H]1N2C(=O)Nc1cccc(C(F)(F)F)c1	MEKK2wt PB1 HTS 139 | MEKK2wt confirm inactive | MEKK2mut confirm inactive | MEKK3-MEK5 inh inactive
NC(=NN=Cc1ccc(O)cc1O)N[N+](=O)[O-]	none (no result: MEKK2mut PB1 HTS, MEKK3 PB1 HTS, MEKK2wt PB1 HTS, UBC13 polyUb, Apaf1 inhib)
COC(=O)C1=C(c2cc3ccccc3s2)C[C@@H]2CC[C@H]1N2C(=O)N1CCCCC1	none
Cc1cc(OC(C)C(=O)NCC2CCC(C(=O)O)CC2)c2c3c(c(=O)oc2c1)CCC3 (stereo not given)	none
Nc1cncc(C(=O)O)c1	Apaf1 inhib 41!
NC(=O)c1ccc(N=Nc2c(O)[nH]c(=O)[nH]c2=O)cc1	none (no result: UCH37 inh)
OCCNCCc1c[nH]c2ccc(OCc3ccccc3)cc12	MEKK2mut PB1 HTS 31, MEKK2wt PB1 HTS 164 | MEKK2wt confirm inactive | MEKK2mut confirm inactive | MEKK3-MEK5 inh inactive
O=C1NC(=O)N(Cc2ccccc2)C(=O)/C1=C/N1CCCc2ccccc21	MEKK3 PB1 HTS 140 | MEKK2wt confirm inactive | MEKK2mut confirm inactive | MEKK3-MEK5 inh inactive
CCCNC1=C(C)C(=O)C2=C(C1=O)C(COC(N)=O)[C@]1(OC)C3NC3CN21 (stereo not given in full)	Apaf1 inhib 57
COC(=O)C1=C(c2cc3ccccc3o2)C[C@@H]2CC[C@H]1N2C(=O)N1CCOCC1	UCH37 inh 27
C=CCN1CC[C@@]2(C)c3cc(O)ccc3CC1[C@@H]2C	none
CCCCn1c(C)c(C(=O)O)c2cc(OC)ccc21	MEKK3 PB1 HTS 81[inhibitor] | MEKK2wt confirm inactive | MEKK2mut confirm inactive | MEKK3-MEK5 inh inactive
COc1ccc(S(=O)(=O)N2CCOCC2)cc1NC(=O)COC(=O)Cc1ccccc1	none (no result: MEKK2mut PB1 HTS, MEKK3 PB1 HTS, MEKK2wt PB1 HTS)
CCOc1cc2c(cc1OCC)-n1cccc1C(c1ccc(C(C)C)cc1)NC2 (stereo not given)	MEKK2wt PB1 HTS 141 | MEKK2wt confirm inactive | MEKK2mut confirm inactive | MEKK3-MEK5 inh inactive
COc1ccc(/C=C(\C#N)C(=O)c2cccn2C)cc1	none
Cc1ccc2c(c1)N(CCC(=O)N1CCC3(CC1)OCCO3)C(=O)CO2	none
O=c1c2ccccc2nc(-c2ccccc2)n1-c1ccccc1	none
CC(=NCCCO)c1c(O)[nH]c(=O)[nH]c1=O	none
O=c1[nH]c(=O)n(CCC2=CCCCC2)c(O)c1C=NCCCn1ccnc1	none
O=c1c2ccccc2nc(-c2ccccc2)n1-n1cccc1	UCH37 inh 24

Compound activity as filed in PubChem BioAssay.
